Hits are enriched below; roughly 3% of the tested compounds scored in any of these assays.
Wnt act = activators of Wnt/beta-catenin signaling; Wnt/beta-catenin reporter cell assay, activator, plate reader; activation, % at 9.35 µM; 1.2% of 300,000 active; AID 743398; in the data active = activation above about 30%, passing the limit was not always enough
NSD2 HMT inh = blocks human histone methyltransferase NSD2. NSD2 peptide methylation, AlphaScreen, 120 min. 0.54% of 310,000 active. inhibition, % at 12.5 µM. O96028; in the data active = inhibition above about 50%
Target sequence (O96028 whole entry, looked up): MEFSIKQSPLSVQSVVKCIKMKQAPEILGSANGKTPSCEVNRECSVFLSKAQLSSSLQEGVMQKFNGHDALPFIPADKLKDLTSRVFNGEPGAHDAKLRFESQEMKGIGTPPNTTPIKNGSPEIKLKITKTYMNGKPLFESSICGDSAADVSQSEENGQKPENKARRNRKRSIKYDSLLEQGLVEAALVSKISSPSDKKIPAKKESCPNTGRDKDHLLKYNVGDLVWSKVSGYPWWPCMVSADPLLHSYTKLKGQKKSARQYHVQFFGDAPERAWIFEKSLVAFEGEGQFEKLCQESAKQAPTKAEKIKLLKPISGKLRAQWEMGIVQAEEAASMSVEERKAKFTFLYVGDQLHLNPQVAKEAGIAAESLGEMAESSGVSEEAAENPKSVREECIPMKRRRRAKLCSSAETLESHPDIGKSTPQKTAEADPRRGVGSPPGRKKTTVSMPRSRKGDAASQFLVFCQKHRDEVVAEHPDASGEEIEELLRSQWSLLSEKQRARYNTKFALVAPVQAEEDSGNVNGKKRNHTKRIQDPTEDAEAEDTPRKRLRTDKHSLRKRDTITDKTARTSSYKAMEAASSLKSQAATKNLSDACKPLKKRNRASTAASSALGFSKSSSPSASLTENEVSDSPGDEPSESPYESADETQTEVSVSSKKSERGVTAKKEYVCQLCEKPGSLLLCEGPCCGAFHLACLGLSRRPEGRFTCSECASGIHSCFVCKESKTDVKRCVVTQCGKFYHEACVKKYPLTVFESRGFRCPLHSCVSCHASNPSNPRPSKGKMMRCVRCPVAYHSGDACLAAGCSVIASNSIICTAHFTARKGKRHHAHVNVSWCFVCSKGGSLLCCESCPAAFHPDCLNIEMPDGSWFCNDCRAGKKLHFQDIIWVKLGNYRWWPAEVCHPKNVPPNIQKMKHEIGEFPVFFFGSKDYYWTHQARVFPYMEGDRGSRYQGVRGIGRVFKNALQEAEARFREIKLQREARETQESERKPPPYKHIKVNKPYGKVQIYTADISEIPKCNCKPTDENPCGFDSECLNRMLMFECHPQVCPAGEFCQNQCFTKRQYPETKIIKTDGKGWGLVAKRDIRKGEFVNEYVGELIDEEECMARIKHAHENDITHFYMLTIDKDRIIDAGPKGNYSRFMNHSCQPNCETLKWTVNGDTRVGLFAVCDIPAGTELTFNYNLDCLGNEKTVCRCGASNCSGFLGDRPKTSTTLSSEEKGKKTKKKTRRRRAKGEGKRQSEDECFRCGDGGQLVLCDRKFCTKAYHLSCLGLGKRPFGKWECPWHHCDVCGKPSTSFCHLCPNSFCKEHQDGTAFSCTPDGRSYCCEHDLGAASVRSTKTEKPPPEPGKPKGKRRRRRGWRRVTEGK
esBAF inh = inhibitors of esBAF chromatin remodeling in mouse ES cells; reporter increase, % at 12.5 µM; Bmi1-luciferase knock-in reporter, 24 h; 100% = twice the neutral-well signal; AID 602393; 2% of 350,000 active; in the data active = activation above about 40%;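 also: a rise in the Bmi1 reporter signal indicates esBAF inhibition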
CASP6 VEID inh = blocks human caspase-6 cleavage activity; P55212; purified caspase-6, Z-VEID-R110 cleavage fluorescence; inhibition, % at 12.5 µM; 0.53% of 350,000 active;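 active = mean inhibition across replicates at least about 35%, with every replicate also reaching that limit, limit read from the data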
Xi reactivation = activators of X-chromosome reactivation in mouse fibroblasts | XiGFP mouse fibroblasts, % GFP-positive cells imaging, 3 d; cells co-treated with 5-aza-dC sensitizer; scaled so ellipticine positive control = 100% | activation, % at 7.58 µM | 0.055% of 360,000 active | AID 743238;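 active = mean normalized replicate activation at least 10% and every replicate at or above 10%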
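Material: SV40-immortalized XiGFP fibroblast cells, line 68-5-11 | Buffer or medium: DMEM containing 5-aza-dC | Dosing: One concentration, pinned | Times: 3 d treatment, 15 min room-temperature fixation | Controls: Ellipticine 6 µM positive control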
MITF TRPM1 HTS = activators of MITF-driven TRPM1 promoter activity in SK-MEL-5 cells | AID 588334 | 0.75% of 300,000 active | SK-MEL-5 TRPM1-promoter luciferase, 24 h; % of positive control, neutral wells = 0 | activation, % at 12.5 µM;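 active = mean activation of at least 80% with every replicate also reaching 80%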
AlphaScreen art = AlphaScreen assay artifact in NSD2 counter-screen. shares compounds with NSD2 HMT inh. AlphaScreen artifact counterscreen, preloaded methylated H4 peptide. AC35, µM (top dose mostly 10 µM). 9.4% of 1,500 active. AID 1053174; call rule not given here
Hits are given with their value; i = inactive; nt = no result shown.

SMILES	Wnt act	NSD2 HMT inh	esBAF inh	CASP6 VEID inh	Xi reactivation	MITF TRPM1 HTS	AlphaScreen art
CCCCCCCCn1cnc2c(N)c(C)c(C)cc21	i	76.5	i	i	nt	i	i
CC1=C(C#N)c2nc(N)c(C#N)c(C)c2/C1=C\c1ccc(-c2ccccc2C(=O)O)o1	i	81.9	nt	53.6	i	i	i
O=C(NCc1ccco1)c1ccc(CS(=O)(=O)c2ccc(Cl)cc2)o1	nt	i	nt	nt	nt	nt	nt
CCOc1ccc(NC(=O)CN(C)C(=O)c2ccc(OCC3CCCO3)cc2)cc1OCC (configuration not stated)	i	i	i	i	i	i	nt
NC1=NC(=Nc2ccc(Br)cc2)c2ccccc21	i	52.9	nt	i	i	i	i
C/C=C/c1ccc([C@H]2[C@H](CO)N(C(=O)c3cnccn3)C23CN(C(=O)C2CC2)C3)cc1	nt	nt	nt	i	i	nt	nt
O=S(=O)(NCCO)c1ccc2c(c1)Cc1cc(S(=O)(=O)NCCO)ccc1-2	i	i	i	i	i	i	nt
Oc1cccc(NC(=S)N=Nc2c(O)[nH]c3ccc(Br)cc23)c1	i	67.4	i	i	i	i	i
CCOc1ccc(-c2nnc(-c3cccs3)o2)cc1OCC	nt	i	i	nt	nt	nt	nt
O=C(c1coc(=O)c(Br)c1)N1CCCc2ccccc21	nt	51.7	i	nt	nt	i	i
COc1ccc2c3c(n(C)c2c1)[C@H](CO)N(C(=O)C1CCCC1)CC31CCN(C(=O)CN(C)C)CC1	nt	nt	nt	i	i	nt	nt
COc1ccccc1C(=O)NNC(=O)Cc1ccccc1	i	55.4	i	i	i	i	i
Cc1ccccc1C(=O)c1cccn1CC(=O)NCc1ccccc1	i	i	i	i	i	i	nt
CSCCC(NS(=O)(=O)c1ccccc1F)C(=O)NCC(c1ccc(F)cc1)N1CCOCC1 (configuration not stated)	i	i	i	i	i	i	nt
N#Cc1ccc(OCC(=O)NCCCn2ccnc2)cc1	i	63	i	i	i	i	i
O=C(NCc1ccc(F)cc1)C1CCCN1S(=O)(=O)c1ccccc1C(F)(F)F (configuration not stated)	i	136.7	i	i	i	i	i
COc1ccc(S(=O)(=O)N(C)CC(=O)NCCN2CCOCC2)cc1Cl	i	87	i	i	i	i	i
CCN(CC)CCNC(=O)CN1C(=O)COc2ccc(S(=O)(=O)N3CCOCC3)cc21	i	81.0	i	i	i	i	i
C[C@H](CO)N1C[C@H](C)[C@H](CN(C)C(=O)Nc2ccc(F)cc2)Oc2ccc(NC(=O)c3ccncc3)cc2C1=O	nt	nt	i	i	i	nt	nt
CC1CCC2C(C1)c1sc(=O)[nH]c1SC2(C)C (configuration not stated)	nt	111.0	i	nt	nt	i	i
Cc1ccc(Cn2c(SCC(=O)NCC3CCCO3)nc3c2c(=O)n(C)c(=O)n3C)cc1 (configuration not stated)	i	50.6	i	i	i	i	i
COc1ccc(C)cc1NC(=O)CCNC(=O)Cn1cnc2ccccc2c1=O	i	90.1	i	i	i	i	i
COc1cccc(C(C(=O)NC2CCCC2)N(C(=O)c2csnn2)C2CC2)c1 (configuration not stated)	i	99.0	i	i	i	i	i
CC(C)NC(=O)Nc1cccc2c1O[C@H](CN(C)C(=O)OC(C)(C)C)[C@H](C)CN(C)C2=O	nt	nt	nt	nt	i	nt	nt
Cc1cccc(-c2nnc(SCC(=O)c3ccc(O)cc3O)n2C)c1	i	96	i	i	i	i	i
SMILES	Wnt act	NSD2 HMT inh	esBAF inh	CASP6 VEID inh	Xi reactivation	MITF TRPM1 HTS	AlphaScreen art
Nn1cnnc1N/N=C\c1ccc(-c2ccccc2[N+](=O)[O-])o1	i	97.5	i	i	i	i	i
COC(=O)N/N=C/c1cn(Cc2ccccc2F)c2ccccc12	i	i	i	i	i	i	nt
Cc1[nH]nc(Nc2ccc(Br)cc2)c1[N+](=O)[O-]	i	i	nt	i	i	nt	nt
Nc1c(C(=O)OCC2CCCO2)c2nc3ccccc3nc2n1C1CCCCC1 (configuration not stated)	i	76	i	i	nt	i	i
COC(=O)c1c(NC(=O)C(C)C)sc(C(=O)N2CCOCC2)c1C	i	104.9	i	i	i	i	i
C[C@@H]1CN([C@@H](C)CO)C(=O)c2cc(NC(=O)NC3CCCCC3)ccc2O[C@@H](C)CCCCO[C@@H]1CN(C)S(=O)(=O)c1cccs1	nt	nt	i	nt	i	nt	nt
CN1CCC(=NNC(=O)c2cn(-c3ccccc3)nc2-c2ccccc2)CC1	i	53.2	i	i	i	i	i
